Results on three compounds are retold here after PMC11265520 (RSC Advances, 2024).

One data set concerns the target hCA IX (Homo sapiens, UniProt Q16790). The data set is described as follows: biochemical. Type of data set: biochemical.
Another data set has as its system Capan-1. Briefly: Antiproliferative assay, Capan-1. Type of data set: cell-based. Conditions: Homo sapiens, CAPAN-1, read-out: IC50 Capan-1.
The test system of a further data set is HL-60. Briefly: Antiproliferative assay, HL-60. It is filed as cell-based. Conditions: Homo sapiens, HL-60, read-out: IC50 HL-60.
In a further data set the test system is Z138. The data set is described as follows: Antiproliferative assay, Z138. Type of data set: cell-based. To be noted: Homo sapiens, Z-138, read-out: IC50 Z138.
Data set [1] concerns breast cancer cells MCF-7. The data set is described as follows: MTT antiproliferative assay, MCF-7 under normoxia and hypoxia. It is filed as cell-based, human. To be noted: for IC50: Homo sapiens; for HCR, hypoxic cytotoxicity ratio: IC50(N)/IC50(H): MCF-7. The method, boiled down:
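MTT assay on MCF-7 cells grown in high-glucose DMEM with 10% FBS, penicillin and streptomycin at 37 °C and 5% CO2. Cells were seeded at 40 000 per well, and test compound (10 mM DMSO stock) was added after 24 h; controls got solvent. Cells were kept under normoxia (21% O2) or hypoxia (1% O2). IC50 is mean ± S.D. of 3 experiments; HCR = IC50(N)/IC50(H).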
Background: Formazan colour is commonly taken as a measure of viable cells.

In the next data set the test system is DND-41. Briefly: Antiproliferative assay, DND-41. It is filed as cell-based. To be noted: Homo sapiens, DND41, read-out: IC50 DND-41.
The target of the next data set is hCA XII (Homo sapiens, UniProt O43570). The data set is described as follows: Stopped flow CO2 hydrase assay, hCA XII. Type of data set: biochemical.
Sequence of hCA XII (O43570 25-354): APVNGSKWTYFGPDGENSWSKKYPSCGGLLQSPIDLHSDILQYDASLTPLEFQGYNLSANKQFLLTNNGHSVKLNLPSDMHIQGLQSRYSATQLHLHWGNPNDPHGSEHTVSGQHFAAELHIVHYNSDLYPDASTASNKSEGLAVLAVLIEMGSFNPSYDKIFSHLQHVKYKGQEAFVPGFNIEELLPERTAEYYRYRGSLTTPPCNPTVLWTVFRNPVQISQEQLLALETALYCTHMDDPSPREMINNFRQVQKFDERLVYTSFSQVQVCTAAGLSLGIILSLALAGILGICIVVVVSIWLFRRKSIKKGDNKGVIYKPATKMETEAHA
Data set [2] deals with panel of tumor cell lines. Briefly: Antiproliferative activity over the panel of tumor cell lines. It is filed as cell-based, human. Conditions: for IC50: Homo sapiens.
In another data set the target is hCA II (Homo sapiens, UniProt P00918). Briefly: Stopped flow CO2 hydrase assay, hCA II. It is filed as biochemical.
The next data set concerns NCI-H1975. The data set is described as follows: Antiproliferative assay, NCI-H1975. It is filed as cell-based. Conditions: Homo sapiens, NCI-H1975, read-out: IC50 NCI-H1975.
The next data set deals with HCT-116. The data set is described as follows: Antiproliferative assay, HCT-116. To be noted: Homo sapiens, HCT-116, read-out: IC50 HCT-116. It is filed as cell-based.
The test system of another data set is LN229. The data set is described as follows: Antiproliferative assay, LN229. To be noted: Homo sapiens, LN-229, read-out: IC50 LN229. Type of data set: cell-based.
A further data set has as its target hCA I (Homo sapiens, UniProt P00915). The data set is described as follows: Stopped flow CO2 hydrase assay, hCA I. Type of data set: biochemical.
A further data set concerns K562. Briefly: Antiproliferative assay, K562. Type of data set: cell-based. Conditions: Homo sapiens, K562, read-out: IC50 K562.
For another data set, the system named is A431 skin cancer cells. Briefly: MTT assay, A431 cells in normoxia and hypoxia. Type of data set: cell-based. Conditions: for IC50: Homo sapiens, A-431, 72 h. The method, boiled down:
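A431 cells were cultured in high-glucose DMEM with 10% FBS and penicillin/streptomycin at 37 °C and 5% CO2, then seeded at 35 000 per well. After 24 h, test compound from a 10 mM DMSO stock was added, with solvent-only controls. Incubation lasted 72 h under normoxia or hypoxia (1% O2). Viability was read by MTT, with IC50 from the concentration-response curve.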

The test system of data set [3] is CA IX and cleaved PARP expression in A431 cells. Briefly: Immunoblotting of CA IX and cleaved PARP in A431 cells under hypoxia. Type of data set: cell-based. Conditions: 24 h. The method, boiled down: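 A431 cells grew 24 h, then received test compound or tirapazamine reference (30 μM) in fresh medium and were held 24 h in hypoxia; the control stayed in normoxia. Lysis buffer: Tris-HCl pH 7.5, Igepal, NaCl, EDTA, DTT, PMSF, orthovanadate, protease inhibitors. Protein was measured by Bradford. Blots: 10% reducing SDS-PAGE, nitrocellulose, milk/TBS-Tween block, primary antibodies overnight at 4 °C, GAPDH loading control, HRP anti-rabbit, ECL.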
Background: A western blot detects proteins with antibodies after separation by electrophoresis.

Where two headings read alike, the source gives them in different places.

Sequence of hCA I (P00915 whole entry): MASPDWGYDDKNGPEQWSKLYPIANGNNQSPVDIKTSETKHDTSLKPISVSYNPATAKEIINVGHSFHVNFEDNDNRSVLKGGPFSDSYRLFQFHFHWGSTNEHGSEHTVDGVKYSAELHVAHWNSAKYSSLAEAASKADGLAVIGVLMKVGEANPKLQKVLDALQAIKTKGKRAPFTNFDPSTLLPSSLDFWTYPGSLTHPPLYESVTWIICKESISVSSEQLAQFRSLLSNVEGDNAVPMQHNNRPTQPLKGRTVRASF

A word on the Ki: it is a measure of affinity in units of concentration, obtained from inhibition or displacement. The IC50 is the concentration at which inhibition is half-maximal. Turning to `CCOC(=O)c1c(C)[n+]([O-])c2cc(S(N)(=O)=O)ccc2[n+]1[O-]` [Compound 7f, 2-(Ethoxycarbonyl)-3-methyl-6-sulfamoylquinoxaline 1,4-dioxide], the Ki was more than 10000 nM at hCA IX, 56.4 ± 4 nM at hCA XII, 8 ± 0.3 nM at hCA II and 63 ± 3.1 nM at hCA I. For the same compound, at hCA IX, the “activity against CA IX, in words” value is “did not exhibit any inhibitory activity”. Moreover, the IC50 was determined as 1700 ± 100 nM in the data set on Capan-1; 32600 ± 1600 nM in the data set with HL-60; 3300 ± 1700 nM in the data set on Z138; 4300 ± 300 nM in [1] (MCF7, read-out: IC50 H); 10500 ± 1200 nM in [1] (MCF7, read-out: IC50 N); 10300 ± 500 nM in the data set on DND-41. Besides, the 50% inhibitory concentration (IC50) is 33300 ± 1700 nM in the data set with NCI-H1975, 2700 ± 100 nM in the data set with HCT-116, 35900 ± 1800 nM with LN229 and 26000 ± 1300 nM with K562. Further, in [1], the “HCR, hypoxic cytotoxicity ratio: IC50(N)/IC50(H)” value (from here on “HCR, hypoxic cytotoxicity ratio”) came out at 2.4. Also, the “enhancement of tumor cell growth inhibition compared to compound 7e” value in [2] (Table 4 cell lines) was 1.4–40 times.

As for `CC(=O)c1c(C)[n+]([O-])c2cc(S(N)(=O)=O)ccc2[n+]1[O-]` [Compound 7g, 2-Acetyl-3-methyl-6-sulfamoylquinoxaline 1,4-dioxide], the Ki at hCA IX stood at 42.2 ± 4 nM; on hCA XII it was 240 ± 13 nM; at hCA II, 7.4 ± 0.2 nM; on hCA I, 65.7 ± 2.4 nM. Besides, the “decrease in cell survival” value in the data set on A431 skin cancer cells (A431, 50 μM, normoxia, 72 h) is “approximately 40%”. The IC50 in the data set with A431 skin cancer cells (read-out: IC50 A431, hypoxia) was approximately 11000 nM; with A431 skin cancer cells (read-out: IC50 A431, normoxia), more than 50000 nM; in the data set with Capan-1, 38300 ± 1900 nM; in the data set on HL-60, 85900 ± 4300 nM; in the data set with Z138, 44300 ± 2200 nM; in data set [1] (MCF7, read-out: IC50 H), 6900 ± 300 nM. For the same compound, the IC50 was 7100 ± 200 nM in data set [1] (MCF7, read-out: IC50 N); 66900 ± 3300 nM in the data set with DND-41; 66100 ± 3300 nM with NCI-H1975; 69600 ± 3500 nM in the data set with HCT-116; more than 100000 nM with LN229; 94800 ± 4700 nM in the data set on K562. Further, the “CA IX expression” value in data set [3] is on record as “dose-dependent reduction in CA IX expression”. Also, the “cleaved PARP (marker of apoptosis)” value in data set [3] is reported as “accumulation of cleaved PARP”. The “HCR, hypoxic cytotoxicity ratio” value in data set [1] amounted to 1.1. Besides, the “decrease in activity compared to 2-ethoxycarbonyl analogue 7f” value in data set [2] (Table 4 cell lines) is recorded as 2–25 fold.

On to `NS(=O)(=O)c1ccc2c(c1)[n+]([O-])c(C(F)(F)F)c(C(=O)c1ccccc1)[n+]2[O-]` [Compound 7h, 2-Benzoyl-6-sulfamoyl-3-(trifluoromethyl)quinoxaline 1,4-dioxide], for which the inhibition constant (Ki) at hCA IX was more than 10000 nM; on hCA XII it was 143 ± 11 nM; on hCA II, 4.8 ± 0.3 nM; on hCA I, 51.5 ± 3.2 nM. The 50% inhibitory concentration (IC50) with Capan-1 is 1400 ± 70 nM; in the data set with HL-60 it was 1800 ± 100 nM; in the data set with Z138 it was 1900 ± 100 nM; in [1] (MCF7, read-out: IC50 H), 800 ± 50 nM; in data set [1] (MCF7, read-out: IC50 N), 1100 ± 100 nM; in the data set with DND-41 it was 2100 ± 200 nM. The IC50 is 1300 to 2100 nM in data set [2] (read-out: IC50 range over the tested tumor cell lines); 1100 to 2100 nM in [2] (read-out: IC50 range, all cell lines); 1900 ± 100 nM in the data set on NCI-H1975; 1300 ± 80 nM in the data set on HCT-116; 1400 ± 30 nM with LN229; 1900 ± 200 nM in the data set on K562. The “HCR, hypoxic cytotoxicity ratio” value in data set [1] is recorded as 1.4. Moreover, the “higher activity compared to other analogs” value in data set [2] (against most tumor cells) is recorded as 1.5–20 times.
